This note sets out measurements from ChEMBL document CHEMBL4011617, “Ugi Reaction-Derived α-Acyl Aminocarboxamides Bind to Phosphatidylinositol 3-Kinase-Related Kinases, Inhibit HSF1-Dependent Heat Shock Response, and Induce Apoptosis in Multiple Myeloma Cells” (J Med Chem, 2017).

Calls of active or inactive are those of the source. The rule behind the calls is not given here.

Test [1] relates to INA-6. Kind of test: Induction of apoptosis in human INA-6 cells preincubated for 4 hrs followed by NVP-AUY922 addition measured after 68 hrs by annexin V-FITC/propidium iodide staining-based flow cytometry method. Type of test: functional, cell-based. Summed up:
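INA-6 cells received DMSO or test compound for 72 h. At 4 h, DMSO or 10 nM NVP-AUY922 was added for the remaining 68 h. Viable fraction measured by annexin V-FITC/PI flow cytometry and expressed relative to the matching DMSO controls; means ± SD of three independent experiments.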
For orientation: A flow cytometer gives signals particle by particle.

In test [2] the target is T1, Heat shock factor protein 1 (Homo sapiens) (UniProt Q00613).
T1 sequence (whole entry): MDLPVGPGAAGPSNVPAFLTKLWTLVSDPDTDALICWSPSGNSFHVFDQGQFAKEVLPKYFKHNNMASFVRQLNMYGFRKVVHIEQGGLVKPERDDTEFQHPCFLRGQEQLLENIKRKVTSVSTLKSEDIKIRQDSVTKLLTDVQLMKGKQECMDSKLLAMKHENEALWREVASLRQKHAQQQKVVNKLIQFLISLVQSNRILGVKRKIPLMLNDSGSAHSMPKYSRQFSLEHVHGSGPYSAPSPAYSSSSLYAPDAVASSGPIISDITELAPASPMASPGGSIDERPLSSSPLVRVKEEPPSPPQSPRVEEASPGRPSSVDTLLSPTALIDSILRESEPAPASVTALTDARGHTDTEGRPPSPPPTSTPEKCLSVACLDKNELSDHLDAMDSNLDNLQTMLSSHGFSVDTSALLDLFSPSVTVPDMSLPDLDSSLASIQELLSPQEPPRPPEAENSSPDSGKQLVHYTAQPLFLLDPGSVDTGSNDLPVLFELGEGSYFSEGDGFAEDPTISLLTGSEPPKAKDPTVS
In words: Inhibition of NVP-AUY922-induced HSF-1 phosphorylation at S326 residue in human INA-6 cells at 25 uM preincubated for 4 hrs followed by NVP-AUY922 addition measured after 4 hrs by Western blotting method. The test is classed as cell-based. In a few lines:
(§1)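 INA-6 myeloma cells pretreated with test compound for 4 h, then co-treated with the HSP90 inhibitor/HSR inducer NVP-AUY922 for a further 4 h. Cells harvested; HSP72, HSP27, HSF1 or phospho-HSF1 probed by Western blot with β-actin as loading control. DMSO-only cells were the negative control; NVP-AUY922-only cells were the positive control.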
In general terms: Immunoblotting shows a protein as a band on a membrane.

The subject of test [3] is INA-6. Kind of test: Inhibition of heat shock response in human INA-6 cells assessed as reduction in HSF-1 mediated upregulation of the heat shock protein HSP72 at 25 uM preincubated for 4 hrs followed by HSP90 inhibitor and HSR inducer NVP-AUY922 addition measured after 4 hrs by ELISA. The test is classed as functional, cell-based. Summed up: (§2)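 HSP72 quantified by ELISA in the same protein lysates used for Western blots. INA-6 cells received compound for 4 h, then NVP-AUY922 co-treatment for 4 h more to stimulate HSF1. DMSO-only and NVP-AUY922-only cells served as negative and positive controls.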

Test [4] has as its system INA-6. Kind of test: Inhibition of heat shock response in human INA-6 cells assessed as reduction in HSF-1 mediated upregulation of the heat shock protein HSP27 at 25 uM preincubated for 4 hrs followed by HSP90 inhibitor and HSR inducer NVP-AUY922 addition measured after 4 hrs by Western blot method. The test is classed as functional, cell-based. In a few lines: as §1

Test [5] has as its system INA-6. In words: Inhibition of heat shock response in human INA-6 cells assessed as reduction in HSF-1 mediated upregulation of the heat shock protein HSP72 at 25 uM preincubated for 4 hrs followed by HSP90 inhibitor and HSR inducer NVP-AUY922 addition measured after 4 hrs by Western blot method. The test is classed as functional, cell-based. Summed up: as §1
The test system of test [6] is INA-6. Kind of test: Downregulation of NVP-AUY922-induced HSF-1 protein expression in human INA-6 cells at 25 uM preincubated for 4 hrs followed by NVP-AUY922 addition measured after 4 hrs by Western blot method. The test is classed as functional, cell-based. In a few lines: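 INA-6 cells were pre-treated with compound for 4 h, then co-treated with the HSP90 inhibitor NVP-AUY922 for an additional 4 h. Cells were harvested and blotted for HSP72, HSP27, HSF1 or phospho-HSF1, with β-actin as the loading control. DMSO-only cells served as the negative control and NVP-AUY922-only cells as the positive control.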

Test [7] has as its system INA-6. Kind of test: Effect on NVP-AUY922-induced HSF-1 mRNA expression in human INA-6 cells at 25 uM preincubated for 4 hrs followed by NVP-AUY922 addition measured after 4 hrs by RT-PCR method. The test is classed as functional, cell-based. Summed up: (§3)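 INA-6 cells exposed to compound for 4 h, then co-treated with 10 nM NVP-AUY922 for another 4 h. Total RNA isolated; HSP27, HSP72 and HSF1 transcripts measured by real-time PCR and normalized to α-tubulin. Means and standard deviations from three independent experiments.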

The test system of test [8] is INA-6. In words: Induction of apoptosis in human INA-6 cells at 6.3 to 8.6 uM after 72 hrs by annexin V-FITC/propidium iodide staining-based flow cytometry method. Type of test: functional, cell-based. In a few lines:
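INA-6 cells incubated three days with DMSO or increasing compound concentrations. Viability read by annexin V-FITC/propidium iodide staining and flow cytometry. Double-negative (viable) fractions used to fit dose-response curves from three independent experiments; mean ± SD reported.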

Test [9] relates to INA-6. In words: Inhibition of heat shock response in human INA-6 cells assessed as reduction in HSF-1 mediated upregulation of the heat shock protein HSP27 at 25 uM preincubated for 4 hrs followed by HSP90 inhibitor and HSR inducer NVP-AUY922 addition measured after 4 hrs.
For test [10], the system named is INA-6. Kind of test: Inhibition of heat shock response in human INA-6 cells assessed as reduction in HSF-1 mediated upregulation of the heat shock protein HSP72 at 12.5 uM preincubated for 4 hrs followed by HSP90 inhibitor and HSR inducer NVP-AUY922 addition measured after 4 hrs by Western blot method. The test is classed as functional, cell-based. Summed up: as §1

Test [11] has as its system INA-6. Kind of test: Effect on NVP-AUY922-induced HSF-1 mRNA expression in human INA-6 cells at 12.5 uM preincubated for 4 hrs followed by NVP-AUY922 addition measured after 4 hrs by RT-PCR method. Type of test: functional, cell-based. In a few lines: as §3
Test [12] concerns INA-6. Kind of test: Inhibition of heat shock response in human INA-6 cells assessed as reduction in HSF-1 mediated upregulation of the heat shock protein HSP72 at 12.5 uM preincubated for 4 hrs followed by HSP90 inhibitor and HSR inducer NVP-AUY922 addition measured after 4 hrs by ELISA. Type of test: functional, cell-based. Summed up: as §2
A general note: In an ELISA, binding on a coated surface is turned into a signal by an enzyme label.

In test [13] the test system is INA-6. Kind of test: Inhibition of heat shock response in human INA-6 cells assessed as reduction in HSF-1 mediated upregulation of the heat shock protein HSP27 at 12.5 uM preincubated for 4 hrs followed by HSP90 inhibitor and HSR inducer NVP-AUY922 addition measured after 4 hrs by Western blot method. Type of test: functional, cell-based. In a few lines: as §1
Test [14] relates to INA-6. Kind of test: Inhibition of heat shock response in human INA-6 cells assessed as reduction in HSF-1 mediated upregulation of the heat shock protein HSP27 at 12.5 uM preincubated for 4 hrs followed by HSP90 inhibitor and HSR inducer NVP-AUY922 addition measured after 4 hrs by ELISA. Type of test: functional, cell-based.
Test [15] relates to INA-6. Kind of test: Inhibition of heat shock response in human INA-6 cells assessed as reduction in HSF-1 mediated upregulation of the heat shock protein HSP27 at 50 uM preincubated for 4 hrs followed by HSP90 inhibitor and HSR inducer NVP-AUY922 addition measured after 4 hrs by Western blot method. The test is classed as functional, cell-based. Summed up:
as §1

The test system of test [16] is INA-6. In words: Inhibition of heat shock response in human INA-6 cells assessed as reduction in HSF-1 mediated upregulation of the heat shock protein HSP72 at 50 uM preincubated for 4 hrs followed by HSP90 inhibitor and HSR inducer NVP-AUY922 addition measured after 4 hrs by Western blot method. Type of test: functional, cell-based. In a few lines:
as §1

Test [17] concerns the target Heat shock factor protein 1 (Homo sapiens) (UniProt Q00613). Kind of test: Inhibition of NVP-AUY922-induced HSF-1 phosphorylation at S326 residue in human INA-6 cells at 50 uM preincubated for 4 hrs followed by NVP-AUY922 addition measured after 4 hrs by Western blot method. The test is classed as cell-based. Summed up: as §1
Test [18] has as its system INA-6. In words: Inhibition of heat shock response in human INA-6 cells assessed as reduction in HSF-1 mediated upregulation of the heat shock protein HSP27 at 50 uM preincubated for 4 hrs followed by HSP90 inhibitor and HSR inducer NVP-AUY922 addition measured after 4 hrs by ELISA. The test is classed as functional, cell-based.
For test [19], the system named is INA-6. In words: Inhibition of heat shock response in human INA-6 cells assessed as reduction in HSF-1 mediated upregulation of the heat shock protein HSP72 at 50 uM preincubated for 4 hrs followed by HSP90 inhibitor and HSR inducer NVP-AUY922 addition measured after 4 hrs by ELISA. Type of test: functional, cell-based. In a few lines: as §2
Test [20] concerns INA-6. In words: Downregulation of NVP-AUY922-induced HSF-1 protein expression in human INA-6 cells at 50 uM preincubated for 4 hrs followed by NVP-AUY922 addition measured after 4 hrs by Western blot method. Type of test: functional, cell-based. Summed up: as §1

For the molecule `NCCOCCOCCNCCOc1ccc(C(C(=O)NCc2ccccc2)N(C(=O)CCc2ccccc2)C2CC2)cc1` (stereo unspecified), the outcome in the test on INA-6 [1], in the test on INA-6 [6] and in the test with INA-6 [8] was Active. The inhibition entry (in [2]; with INA-6 [3]; with INA-6 [4]; in the test with INA-6 [5]; in the test on INA-6 [9]) was “Active” in each case. In the test with INA-6 [7], the result was inactive.

Regarding `NCCOCCOCCNCCCCOc1ccc(CCC(=O)N(C2CC2)C(C(=O)NCc2ccccc2)c2ccc(Br)cc2)cc1` (racemic), the inhibition result in the test with INA-6 [10], with INA-6 [12], in the test with INA-6 [13] and in the test on INA-6 [14] was “inactive” throughout. Moreover, in the test on INA-6 [11], the result was inactive. Moreover, the result with INA-6 [8] was Active.

With “N-(2-(Benzylamino)-1-(2-bromophenyl)-2-oxoethyl)-N-cyclopropylcinnamamide”, the “activity call (active/not active) for inhibition of HSP27 upregulation” value in the test with INA-6 [15] is “Active”. In addition, the “heat shock response inhibition (active/not active)” value with INA-6 [16] and in the test with INA-6 [18] was “Active” each time. For the same molecule, in [17], the inhibition entry is “Active”. Moreover, the “HSP72 upregulation inhibition (active/not active)” value in the test with INA-6 [19] was “Active”. The result in the test with INA-6 [20] was Active.
